Screening data from PubChem BioAssay.
Compounds with a hit are over-represented: about 1.9% of the library has one in this group of screens.
HCV NS3 hel inh – inhibitors of Hepatitis C virus NS3 helicase; NS3 helicase DNA unwinding, Cy5 molecular beacon fluorescence; inhibition, % at 10.9 µM; 290,000 tested, 0.56% active; AID 1800;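 active = inhibition above the mean of all tested compounds plus 3 SD, set per campaign, cut at about 35% in these data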;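 also: 0% = DMSO wells and 100% = thioflavine S control wells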
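test system = hepatitis C virus NS3 helicase domain fragment enzyme | reagent = annealed dual-labelled DNA beacon duplex, ATP-started | times = 1 h at 25 °C | detection = Cy5 fluorescence, 0 and 60 min reads | read-out basis = percent inhibition from t60/t0 fluorescence ratio | control set = DMSO and thioflavine S | replication = one well per compound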
FID counter – counter-screen for HCV NS3 helicase inhibitors: DNA intercalator displacement | DNA fluorescent intercalator displacement, fluorescence | inhibition, % at 7.9 µM | 290,000 tested, 0.17% active; in the data active = inhibition above about 37%;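 also: 0% = vehicle and 100% = reference compound; higher means more ethidium bromide displaced from hairpin DNA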
VIM-2 inhibitor – blocks Pseudomonas aeruginosa VIM-2 metallo-beta-lactamase; 290,000 tested, 0.89% active; purified VIM-2, nitrocefin hydrolysis, epi-absorbance fluorescence; inhibition, % at 5.6 µM;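 active = inhibition above the mean of all tested compounds plus 3 SD, cutoff set per screening run, cut at about 7.5% in these data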;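 also: red hydrolysis product quenches plate fluorescence so inhibitors raise well fluorescence; 0% = enzyme with DMSO and 100% = DMSO without enzyme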
IMP-1 inhibitor – blocks Pseudomonas aeruginosa IMP-1 metallo-beta-lactamase; purified IMP-1, nitrocefin hydrolysis, epi-absorbance fluorescence; inhibition, % at 5.6 µM; 290,000 tested, 0.45% active; AID 1556;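 active = inhibition above the mean plus 3 SD of all compounds in the same screening run, cut at about 4.5% in these data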;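 also: 0% = IMP-1 with DMSO and 100% = DMSO wells lacking enzyme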
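Test system: recombinant IMP-1 enzyme, purified / Medium: HEPES buffer pH 7.1 with ZnSO4 and Brij 35 / Doses: single dose, 5.6 µM / Times: 25 °C, 15 min preincubation, 25 min reaction / Detection: Epi-absorbance via hydrolysed-nitrocefin quenching of white-plate fluorescence, 480/530 nm, EDTA stop / Evaluation: percent inhibition from optical density relative to buffer-blank wells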
* hit, by the source's call.

SMILES	HCV NS3 hel inh	FID counter	VIM-2 inhibitor	IMP-1 inhibitor
C=CCSc1nc2ccccc2n2cnnc12	9	-6	10*	-1
CCC1CCCCN1CCCNC(=O)COc1cc(=O)n(C)c2ccccc12 (configuration not stated)	-1	1	-1	-4
CC[C@@H](C)[C@H](CN[C@H](CNC)[C@@H](C)O)NCCc1ccc(OC)cc1	-4	13	11*	0
CCN(CC)Cc1cc(Nc2ccnc3cc(Cl)ccc23)ccc1O	26	69*	4	-2
C=CCOCCN1C(=O)C2C(c3ccccc3)C=CC(c3ccccc3)C2C1=O (configuration not stated)	-2	-27	0	15*
Cc1c(NC(=O)c2ccc(N(Cc3ccccc3)S(C)(=O)=O)cc2)c(=O)n(-c2ccccc2)n1C	7	-24	-1	-3
CCNc1nc(C)nc2c1oc1ccccc12	-4	4	4	-1
CCOC(=O)CSc1nc2sc3c(c2c(=O)n1-c1ccc(OC)cc1)CCN(C)C3	-64	-6	-1	-3
O=C(NCCCO)c1c(O)c2cccc3c2n(c1=O)CCC3	-7	-26	11*	-3
Cc1ccc(-n2nc3c(=O)n(CCCC(=O)NCCN4CCN(C)CC4)nc(C)c3c2C)cc1	28	11	2	4.9*
COc1cc(C(CC(=O)Nc2ccc(C)cn2)N2Cc3ccccc3C2=O)cc(OC)c1OC (configuration not stated)	-3	-30	-5	-3
COc1cc(N2N=C(c3ccccc3)CC2c2ccccc2)c(C=O)cc1C=O (configuration not stated)	2	1	-1	-3
CCC1CCCCN1CCCNC(=O)c1cc2c(=O)[nH]c3ccccc3c2n1C (configuration not stated)	-2	4	8.9*	-2
COc1ccccc1NC(=O)C1=C(C)NC(SCC(=O)c2ccc(C)cc2)=C(C#N)C1c1ccco1 (configuration not stated)	6	-26	-3	4.5*
COC(=O)C1CN(C(=O)COc2ccccc2)c2ccccc2O1 (configuration not stated)	6	-7	0	-1
COc1cc2c(cc1/C=C/C(=O)O)OC(C)C2 (configuration not stated)	2	-7	4	9.2*
N#Cc1c(C(F)(F)F)cc(-c2ccc(Cl)cc2)[nH]c1=O	11	-20	0	-2
CCOc1ccc(CCNC(=O)C2CC(C)=CCC2C(=O)O)cc1OCC (configuration not stated)	13	-15	0	38*
O=C(O)c1ccccc1C(=O)NC1CCCc2ccccc21 (configuration not stated)	2	-3	-2	-3
CSc1ccccc1NC(=O)c1csc(C)c1	-2	-9	-2	-4
CC(C)OP(=O)(OC(C)C)C(NC(=O)c1ccc(Br)cc1)c1ccccc1 (configuration not stated)	-10	-34	0	-3
NS(=O)(=O)c1cccc(C(=O)NC2CCSc3ccccc32)c1 (configuration not stated)	7	-14	-2	-5
COC(=O)c1ccc(Cn2nnc3c(=O)[nH]c(C4CCCN(S(=O)(=O)c5ccc(C)cc5)C4)nc32)cc1 (configuration not stated)	2	-22	-1	1
COc1cc2c(cc1Cl)C(=O)C(F)(c1ccccc1)C(=O)N2 (configuration not stated)	9	-3	0	-3
CCN(CC)c1ncnc2c1sc1nc(N3CCOCC3)c3c(c12)CCC3	-2	-1	0	7.0*
SMILES	HCV NS3 hel inh	FID counter	VIM-2 inhibitor	IMP-1 inhibitor
N#Cc1c(C(F)(F)F)cc(-c2cccc(Cl)c2)[nH]c1=O	19	-22	8.7*	0
Cn1c(SCc2ccccn2)nnc1-c1ccccc1	-6	4	-3	-2
O=C(Nc1ccc(C2=NCCN2)cc1)c1ccc(C(=O)Nc2ccc(C3=NCCN3)cc2)c([N+](=O)[O-])c1	-47	70*	-2	-1
Cc1ccc(S(=O)(=O)Cc2nnnn2-c2ccccc2)cc1	0	-6	-2	-3
O=c1c2ccccc2ncn1-c1cccc(Cl)c1	-17	0	5	36*
O=C1c2cccc3cccc(c23)C(=O)N1CCN1CCN(C(=S)Nc2ccc(F)cc2)CC1	5	0	-2	-4
Cc1ccc(C(=O)C(OC(=O)CN2C(=O)c3ccccc3C2=O)c2ccccc2)cc1C (configuration not stated)	1	2	0	-4
On1c(-c2ccccc2)nc2ccc(Cl)cc21	-3	-1	-5	5.2*
OCc1nnc2c3ccccc3c(-c3ccccc3)nn12	0	-5	11*	2
O=C(CCS(=O)(=O)c1ccc(Br)cc1)NCc1ccco1	6	-5	-2	20*
COc1ccc(CC(=O)NNC(=O)c2ccc(NC(C)=O)cc2)cc1	-1	-2	-1	9.6*
Cc1ccc(NC(=O)[C@H](C)NC(=O)C2CCN(C(=O)[C@@H](NC(=O)OC(C)(C)C)C(C)C)CC2)cc1	-2	-23	-1	-1
O=[N+]([O-])c1cc(Br)c(O)c(/C=N/Nc2nnnn2-c2cccc3ccccc23)c1	-10	7	-3	4.8*
Cc1c(C(=O)Nc2cc(F)cc(F)c2)cnn1-c1ccccc1	-1	-10	0	-1
CC(=O)N1CCc2ccccc2C1CC(=O)O (configuration not stated)	7	-1	-5	-3
CCOC(=O)c1sc2ncnc(NCC(c3cccs3)N(C)C)c2c1C (configuration not stated)	-2	-2	-1	-2
Cc1cc(Nc2cc(F)ccc2C)n2nc(C)nc2n1	9	2	5	0
CCCCc1cc(=O)oc2c3c(cc(OCC(=O)NCCCO)c12)OC(C)(C)CC3	-5	-31	-2	-1
O=C(COc1cc2oc(=O)c3c(c2cc1Cl)CCC3)N1C[C@H]2C[C@@H](C1)c1cccc(=O)n1C2	-14	-29	11*	0
Cc1cc(C(=O)C(C)OC(=O)C2=NNC(=O)CC2)c(C)n1-c1ccc(OC(F)F)cc1 (configuration not stated)	10	-29	1	5.2*
O=c1c(N2CCOCC2)nsn1Cc1ccccc1	-4	-2	-3	6.0*
Cc1ccc(S(=O)(=O)c2cc3c(=O)n4ccccc4nc3n(CCCN3CCOCC3)c2=N)cc1C	24	-10	10*	-1
COc1ccc(/C=C(\NC(=O)c2ccco2)C(=O)N2CCCCC2)cc1	9	-30	0	-2
O=C(NC1CCCC1)c1cnn2c(C(F)(F)F)cc(-c3ccco3)nc12	7	-29	17*	-2
CC1(C)Cc2c(sc(NC(=O)COc3cccc4ccccc34)c2C#N)C(C)(C)N1	-53	17	3	19*
O=c1nc2c(O)cccn2c2c1c(=O)[nH]c1ccccc12	18	-5	5	8.3*
COc1cc(CNCCO)cc(Cl)c1OCc1ccc(Cl)cc1Cl	-60	43*	1	-2
